pIC50: −log10 of the molar value. The source made the active and inactive calls. No cut-off for these calls is given here.

Data set [1] has as its target Heat shock protein HSP 90-beta (Homo sapiens) (UniProt P08238). In words: Inhibition of HSP90 in human A431 cells overexpressing EGFR assessed as downregulation of AKT protein expression after 24 hrs by Western blot analysis. The data set is classed as cell-based. The note with it: A-431. The procedure, abridged: (§1)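 A431 cells treated 24 h after seeding for 24 h over a concentration range; 17-DMAG 0.2 µM as reference. Cells lysed in RIPA buffer with protease and phosphatase inhibitors, protein measured by Bradford. Equal protein run on SDS-PAGE and blotted to nitrocellulose, then probed for EGFR, Cdk4, Akt, Hsp70 and actin. ECL detection; densitometry normalized to β-actin. Run at least twice.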

Data set [2] has as its system Mus musculus. Briefly: In vivo inhibition of HSP90 in human GTL16 cells overexpressing c-Met xenografted in CD-1 nude mouse assessed as downregulation of c-Met protein expression at 5 mg/kg, ip administered as q2d/week for 2 weeks starting 3 days after tumor injection measured at 6 hrs post last dose by Western blot analysis. The format is functional, organism-based. Details: dose 5 mg/kg. The procedure, abridged:
(§2)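 Nude-mouse s.c. xenografts given i.p. compound from day 3. Tumors excised 2 h (A431) or 6 h (GTL-16) after last dose and homogenized in tissue protein extraction reagent with 10 µg/ml protease inhibitor cocktail. Whole lysates analysed by Western blot with actin as loading control; two tumor samples per group shown.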
A general note: A xenograft is tissue or cells of one species grown in another, often human tumour cells in immunodeficient mice.

Data set [3] deals with Mus musculus. In words: Toxicity in CD-1 nude mouse xenografted with human A431 cells overexpressing EGFR assessed as mortality at 5 mg/kg, ip administered as q2d/week for 2 weeks starting 3 days after tumor injection measured on day 5 post last dose relative to vehicle-treated control. Details: dose 5 mg/kg, route intraperitoneal. The format is organism-based, A-431. The note with it: in vivo. The procedure, abridged:
(§3)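 S.c. right-flank xenografts, 5 × 10^6 cells, in female athymic nude mice 5-6 weeks old. Intraperitoneal dosing in 10 mL/kg from day 3 post-implant. Lethal toxicity counted as deaths in treated mice occurring before the first control mouse died, reported as dead/treated (8 per group). Body weight loss was also tracked from the first treatment day.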

The target in data set [4] is Heat shock protein HSP 90-beta (Homo sapiens) (UniProt P08238). In words: Inhibition of HSP90 in human A431 cells overexpressing EGFR assessed as downregulation of EGFR protein expression after 24 hrs by Western blot analysis. The note with it: A-431. The format is cell-based. In outline: as §1
In general terms: A western blot detects proteins with antibodies after separation by electrophoresis.

For data set [5], the target named is Heat shock protein HSP 90-alpha (Homo sapiens, UniProt P07900). Briefly: Displacement of GM-FITC from full-length recombinant human Hsp90-alpha after 4 hrs by fluorescence polarization assay.
Data set [6] relates to Mus musculus. In words: Toxicity in CD-1 nude mouse xenografted with human GTL16 cells overexpressing c-Met assessed as body weight loss at 5 mg/kg, ip administered as q2d/week for 2 weeks starting 3 days after tumor injection measured on day 5 post last dose relative to vehicle-treated control. The data set is classed as organism-based. Details: dose 5 mg/kg, route intraperitoneal. The settings on record: in vivo. The procedure, abridged: (§4)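 Female athymic nude mice carrying s.c. xenografts, dosed i.p. (mg/10 mL/kg per administration) starting 3 days after tumor injection. BWL% = 100 − (mean BW day x/mean BW day 1 × 100), day 1 being the first treatment day. Maximum BWL% recorded. Lethal toxicity counted as deaths before the first control death.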

The test system of data set [7] is Mus musculus. Briefly: In vivo inhibition of HSP90 in human A431 cells overexpressing EGFR xenografted in CD-1 nude mouse assessed as downregulation of CDK4 protein expression at 5 mg/kg, ip administered as q2d/week for 2 weeks starting 3 days after tumor injection measured at 2 hrs post last dose by Western blot analysis. The format is functional, organism-based. Details: dose 5 mg/kg. The settings on record: A-431. The procedure, abridged: as §2

The subject of data set [8] is NCI-H460. In words: Cell cycle arrest in human NCI-H460 cells assessed as accumulation at G2/M phase at 2 times IC50 after 24 to 72 hrs by propidium iodide staining-based FACS flow cytometric analysis. The format is functional. In general terms: Flow cytometry measures light scatter and fluorescence of single cells or particles in a stream.
For data set [9], the system named is NCI-H460. In words: Induction of apoptosis in human NCI-H460 cells assessed as cell with hypodiploid DNA content at 2 times IC50 after 24 to 72 hrs by propidium iodide staining-based FACS flow cytometric analysis. The format is functional.
The test system of data set [10] is Mus musculus. Briefly: In vivo inhibition of HSP90 in human A431 cells overexpressing EGFR xenografted in CD-1 nude mouse assessed as downregulation of EGFR protein expression at 5 mg/kg, ip administered as q2d/week for 2 weeks starting 3 days after tumor injection measured at 2 hrs post last dose by Western blot analysis. Further details: dose 5 mg/kg. The note with it: A-431. The format is functional, organism-based. In outline: as §2

In data set [11] the test system is Mus musculus. Briefly: In vivo inhibition of HSP90 in human A431 cells overexpressing EGFR xenografted in CD-1 nude mouse assessed as induction of HSP70 protein expression at 5 mg/kg, ip administered as q2d/week for 2 weeks starting 3 days after tumor injection measured at 2 hrs post last dose by Western blot analysis. Further details: dose 5 mg/kg. The format is functional, organism-based. The settings on record: A-431. In outline: as §2

Data set [12] has as its system Mus musculus. In words: Toxicity in CD-1 nude mouse xenografted with human GTL16 cells overexpressing c-Met assessed as mortality at 5 mg/kg, ip administered as q2d/week for 2 weeks starting 3 days after tumor injection measured on day 5 post last dose relative to vehicle-treated control. Further details: dose 5 mg/kg, route intraperitoneal. The data set is classed as organism-based. The settings on record: in vivo. In outline:
as §3

The subject of data set [13] is Mus musculus. Briefly: In vivo inhibition of HSP90 in human A431 cells overexpressing EGFR xenografted in CD-1 nude mouse assessed as downregulation of AKT protein expression at 5 mg/kg, ip administered as q2d/week for 2 weeks starting 3 days after tumor injection measured at 2 hrs post last dose by Western blot analysis. The format is functional, organism-based. Details: dose 5 mg/kg. The settings on record: A-431. The procedure, abridged: as §2

In data set [14] the test system is Mus musculus. In words: Toxicity in CD-1 nude mouse xenografted with human A431 cells overexpressing EGFR assessed as body weight loss at 5 mg/kg, ip administered as q2d/week for 2 weeks starting 3 days after tumor injection measured on day 5 post last dose relative to vehicle-treated control. The format is organism-based, A-431. Details: dose 5 mg/kg, route intraperitoneal. The settings on record: in vivo. The procedure, abridged: as §4

Data set [15] relates to Mus musculus. Briefly: In vivo inhibition of HSP90 in human GTL16 cells overexpressing c-Met xenografted in CD-1 nude mouse assessed as induction of HSP70 protein expression at 5 mg/kg, ip administered as q2d/week for 2 weeks starting 3 days after tumor injection measured at 6 hrs post last dose by Western blot analysis. The data set is classed as functional, organism-based. Details: dose 5 mg/kg. In outline: as §2

The target of data set [16] is Heat shock protein HSP 90-beta (Homo sapiens) (UniProt P08238). Briefly: Inhibition of HSP90 in human A431 cells overexpressing EGFR assessed as downregulation of CDK4 protein expression after 24 hrs by Western blot analysis. The note with it: A-431. The format is cell-based. The procedure, abridged: as §1
For data set [17], the system named is NCI-H460. In words: Cytotoxicity against human NCI-H460 cells assessed as growth inhibition after 72 hrs by SRB assay. The data set is classed as functional, cell-based. The note with it: NCI-H460, 72 h. In outline:
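NCI-H460 cells grown in RPMI-1640 with 10% heat-inactivated FBS, seeded at about 10% confluence and allowed 24 h recovery. Exposed to graded drug concentrations or solvent for 72 h. Surviving fraction measured by sulforhodamine B. IC50 is the concentration giving a 50% drop in cell number vs vehicle, from dose-response curve fitting; mean of n=4 with SD.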

For data set [18], the system named is Mus musculus. In words: In vivo inhibition of HSP90 in human GTL16 cells overexpressing c-Met xenografted in CD-1 nude mouse assessed as downregulation of CDK4 protein expression at 5 mg/kg, ip administered as q2d/week for 2 weeks starting 3 days after tumor injection measured at 6 hrs post last dose by Western blot analysis. The data set is classed as functional, organism-based. Further details: dose 5 mg/kg. The procedure, abridged:
as §2

Data set [19] relates to Mus musculus. In words: In vivo inhibition of HSP90 in human GTL16 cells overexpressing c-Met xenografted in CD-1 nude mouse assessed as downregulation of AKT protein expression at 5 mg/kg, ip administered as q2d/week for 2 weeks starting 3 days after tumor injection measured at 6 hrs post last dose by Western blot analysis. Further details: dose 5 mg/kg. The format is functional, organism-based. In outline:
as §2

A short description of data set [20]: Metabolic stability in human plasma assessed as compound remaining at 5 uM measured at 120 mins by LC/MS analysis. The data set is classed as ADME, cell-free. In outline:
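Compound added to human plasma at 5 µM final and incubated at 37 °C for up to 120 min. Samples quenched in two volumes of chilled acetonitrile and centrifuged at 4 °C. Remaining compound quantified by LC/MS.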

The subject of another data set is A-431. In words: Antitumor activity against human A431 cells overexpressing EGFR xenografted in CD-1 nude mouse assessed as tumor growth inhibition at 5 mg/kg, ip administered as q2d/week for 2 weeks starting 3 days after tumor injection measured on day 5 post last dose relative to vehicle-treated control. The settings on record: A-431, ip, route intraperitoneal, read-out: TGI. The data set is classed as functional. The procedure, abridged: (§5)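 Female athymic nude mice, 5-6 weeks old, inoculated s.c. in right flank with 5 × 10^6 exponentially growing tumor cells. Intraperitoneal dosing in 10 mL/kg, starting 3 days post-implant. Tumor volume = d²·D/2 from calipered shortest and longest diameters, measured biweekly. TVI% = 100 − (mean TV treated/mean TV control × 100), scored 5 days after last dose. Mann-Whitney test vs vehicle group; 8 mice per group.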

A short description of data set [21]: Antitumor activity against human GTL16 cells overexpressing c-Met xenografted in CD-1 nude mouse assessed as tumor growth inhibition at 5 mg/kg, ip administered as q2d/week for 2 weeks starting 3 days after tumor injection measured on day 5 post last dose relative to vehicle-treated control. The data set is classed as functional. The note with it: GTL 16, ip, route intraperitoneal, read-out: TGI. In outline:
as §5

The target of data set [22] is Heat shock protein HSP 90-beta (Homo sapiens) (UniProt P08238). Briefly: Inhibition of HSP90 in human A431 cells overexpressing EGFR assessed as induction of HSP70 protein expression after 24 hrs by Western blot analysis. The note with it: A-431. The format is cell-based. The procedure, abridged: as §1

Heat shock protein HSP 90-beta (Homo sapiens), sequence (P08238 whole entry): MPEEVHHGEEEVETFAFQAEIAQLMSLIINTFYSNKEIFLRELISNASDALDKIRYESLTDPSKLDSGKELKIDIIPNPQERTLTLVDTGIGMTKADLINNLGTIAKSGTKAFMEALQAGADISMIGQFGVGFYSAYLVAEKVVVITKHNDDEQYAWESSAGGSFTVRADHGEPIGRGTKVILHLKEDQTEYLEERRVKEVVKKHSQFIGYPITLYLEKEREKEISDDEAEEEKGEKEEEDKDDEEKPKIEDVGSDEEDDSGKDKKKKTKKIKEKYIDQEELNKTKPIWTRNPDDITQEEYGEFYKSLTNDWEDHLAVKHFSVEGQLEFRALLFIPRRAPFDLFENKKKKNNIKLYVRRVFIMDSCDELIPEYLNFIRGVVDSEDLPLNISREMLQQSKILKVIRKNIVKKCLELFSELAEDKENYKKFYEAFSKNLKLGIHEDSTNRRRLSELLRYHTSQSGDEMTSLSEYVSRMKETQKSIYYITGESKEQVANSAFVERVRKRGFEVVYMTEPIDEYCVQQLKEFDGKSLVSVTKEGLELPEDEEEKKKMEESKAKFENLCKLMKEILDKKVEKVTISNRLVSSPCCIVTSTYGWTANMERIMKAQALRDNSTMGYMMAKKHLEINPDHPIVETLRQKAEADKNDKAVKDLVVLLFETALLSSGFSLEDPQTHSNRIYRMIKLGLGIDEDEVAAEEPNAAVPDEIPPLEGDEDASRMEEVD

In general, pIC50 refers to −log10 of the IC50, conventionally taken in molar units. In general, share remaining refers to the share of the starting amount still present when the sample was taken. `CCNC(=O)c1nnn(-c2cc(C(C)C)c(O)cc2O)c1-c1ccc(CN2CCOCC2)cc1`: the inhibition entry in [1], in data set [4], in data set [16] and in data set [22] was “Dose-dependent effect” throughout. The inhibition entry in the data set on Mus musculus [2], in the data set on Mus musculus [7], with Mus musculus [10], in the data set on Mus musculus [11], in the data set on Mus musculus [13] and in the data set with Mus musculus [15] was “Active” throughout. The inhibition entry in the data set with Mus musculus [18] and in the data set with Mus musculus [19] was “Active” each time. Moreover, the Activity result in the data set with Mus musculus [3] and with Mus musculus [12] was “Non-toxic” throughout. The pIC50 in data set [5] was more than 8.30; in the data set with NCI-H460 [17] it was 8.40. The figures for the Imax in the data set on Mus musculus [6] and in the data set on Mus musculus [14] were 17% and 1%, respectively. For the same molecule, the result in the data set on NCI-H460 [8] and in the data set on NCI-H460 [9] was Active. In data set [20], the amount remaining at 2 h, 5 µM stood at 65%. The inhibition in vivo at 5 mg/kg came to 49% in the data set with A-431 and 42% in data set [21].

(Values after ChEMBL document CHEMBL3232837, “Synthesis and evaluation of new Hsp90 inhibitors based on a 1,4,5-trisubstituted 1,2,3-triazole scaffold” (J Med Chem, 2014).)
